Ten molecules from ChEMBL document CHEMBL1932985, “Identification of biaryl sulfone derivatives as antagonists of the histamine H₃ receptor: discovery of (R)-1-(2-(4'-(3-methoxypropylsulfonyl)biphenyl-4-yl)ethyl)-2-methylpyrrolidine (APD916)” (Bioorg Med Chem Lett, 2012) can be followed below.

Active and inactive are the calls of the source.

A word on the Ki: it is a dissociation constant, usually derived from enzyme kinetics or from competition with a known ligand. A low value points to higher affinity. One may read the IC50 as the concentration that inhibits the measured activity by half. Read a high IC50 as a need for much substance. The term Tmax denotes the time from dosing to the highest level. What is called Cmax is the highest concentration seen after dosing. By half-life is commonly meant the time needed for the level to fall by half in the phase considered. A lower half-life goes with fast loss. For orientation: bioavailability means the share of a dose that reaches the circulation, judged against a reference dose that is usually intravenous. High values mean good availability, low ones poor availability. The inhibition is the relative decrease from the control value, in per cent.

The target of one data set is Histamine H3 receptor (Rattus norvegicus, UniProt Q9QYN8). The data set is described as follows: Displacement of N-[3H]-methylhistamine from histamine H3 receptor in rat cortex membranes. Type of data set: cell membranes, Membrane.
The target in data set [1] is Voltage-gated inwardly rectifying potassium channel KCNH2 (Homo sapiens, UniProt Q12809). Briefly: Inhibition of human ERG by patch-clamp assay.
The subject of data set [2] is Rattus norvegicus. The data set is described as follows: Inhibition of RAMH-induced dipsogenia in po dosed Sprague-Dawley rat administered 30 mins prior to RAMH challenge measured up to 20 mins. Type of data set: functional. The following applies: read-out: MED. Put shortly:
(§1)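 Rats given compound orally 0.5 h (or, for duration of action, at selected times up to 6 h) before RAMH 10 mg/kg SC; water consumed over 20 min measured. Screening doses 1 or 0.3 mg/kg PO, also 0.1 mg/kg; duration study at 0.6 mg/kg PO. MED = minimum dose fully inhibiting drinking; means ± SEM.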

A short description of data set [3]: Tmax in Sprague-Dawley rat at 3 mg/kg, po and iv by LC-MS/MS analysis. To be noted: in vivo. Also noted: dose 3 mg/kg, route oral. Type of data set: ADME, organism-based. Put shortly: (§2)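 Rats were given the compound both IV and PO in a routine PK study. Tmax came from the PO arm and Vss from the IV arm.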
Data set [4] is described as follows: Cmax in Sprague-Dawley rat plasma at 3 mg/kg, po and iv by LC-MS/MS analysis. Type of data set: ADME, organism-based. Also noted: dose 3 mg/kg, route oral. An outline of the steps: (§3)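 Rat PK after IV and PO dosing; plasma Cmax, Tmax, IV half-life and Vss determined; oral bioavailability from AUCpo/AUCiv. Metabolite exposure determined after a 3 mg/kg PO parent dose.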

The nature of data set [5]: Half life in Sprague-Dawley rat at 3 mg/kg, iv by LC-MS/MS analysis. Type of data set: ADME, organism-based. Also noted: dose 3 mg/kg, route intravenous. To be noted: in vivo. Put shortly: as §3
Data set [6] has as its system Rattus norvegicus. Briefly: Volume of distribution at steady state in Sprague-Dawley rat at 3 mg/kg, po and iv by LC-MS/MS analysis. More on the design: dose 3 mg/kg, route oral. Type of data set: ADME, organism-based. The following applies: in vivo. An outline of the steps: as §2
A short description of data set [7]: Oral bioavailability in Sprague-Dawley rat at 3 mg/kg by LC-MS/MS analysis. The class given is ADME, organism-based. To be noted: in vivo. Put shortly: as §3
Data set [8] is described as follows: Ratio of drug level in brain to plasma in Sprague-Dawley rat at 3 mg/kg, po and iv after 0.75 to 3 hrs by LC-MS/MS analysis. Type of data set: ADME, organism-based. More on the design: dose 3 mg/kg, route oral. To be noted: read-out: BPR. An outline of the steps:
(§4)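 Brain (µg/mg) and plasma (µg/mL) levels were measured after oral dosing, with three rats per time point. The b/p ratio was the mean of the nine individual ratios.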

Data set [9] can be described thus: Tmax in Sprague-Dawley rat at 1 mg/kg, po and iv by LC-MS/MS analysis. The class given is ADME, organism-based. The following applies: in vivo. More on the design: dose 1 mg/kg, route oral. An outline of the steps: as §2
Data set [10] is described as follows: Cmax in Sprague-Dawley rat plasma at 1 mg/kg, po and iv by LC-MS/MS analysis. Type of data set: ADME, organism-based. More on the design: dose 1 mg/kg, route oral. Put shortly: as §3
The nature of data set [11]: Half life in Sprague-Dawley rat at 1 mg/kg, iv by LC-MS/MS analysis. The class given is ADME, organism-based. More on the design: dose 1 mg/kg, route intravenous. The following applies: in vivo. An outline of the steps:
as §3

Data set [12] relates to Rattus norvegicus. Briefly: Volume of distribution at steady state in Sprague-Dawley rat at 1 mg/kg, po and iv by LC-MS/MS analysis. Type of data set: ADME, organism-based. Also noted: dose 1 mg/kg, route oral. To be noted: in vivo. Put shortly:
as §2

A short description of data set [13]: Oral bioavailability in Sprague-Dawley rat at 1 mg/kg by LC-MS/MS analysis. Type of data set: ADME, organism-based. The following applies: in vivo. Put shortly:
as §3

Data set [14] is described as follows: Ratio of drug level in brain to plasma in Sprague-Dawley rat at 1 mg/kg, po and iv after 0.75 to 3 hrs by LC-MS/MS analysis. To be noted: read-out: BPR. The class given is ADME, organism-based. More on the design: dose 1 mg/kg, route oral. Put shortly:
as §4

The next data set deals with hERG (KCNH2) (Homo sapiens, UniProt Q12809). Briefly: Inhibition of human ERG at 3 uM by patch-clamp assay.
Data set [15] has as its system Rattus norvegicus. The data set is described as follows: Inhibition of RAMH-induced dipsogenia in Sprague-Dawley rat at 0.1 mg/kg, po administered 30 mins prior to RAMH challenge measured up to 20 mins. Type of data set: functional, organism-based. More on the design: dose 0.1 mg/kg. Put shortly:
as §1

For data set [16], the system named is Rattus norvegicus. Briefly: Inhibition of RAMH-induced dipsogenia in Sprague-Dawley rat at 0.6 mg/kg, po administered 30 mins prior to RAMH challenge measured up to 20 mins. Also noted: dose 0.6 mg/kg. The class given is functional, organism-based. Put shortly: as §1
Data set [17] deals with Rattus norvegicus. The data set is described as follows: Effect on sleep-awake cycle in EEG/EMG Sprague-Dawley rat model assessed as increase in wakefulness at 0.6 mg/kg, po measured for 2 hrs. Type of data set: functional, organism-based. More on the design: dose 0.6 mg/kg. Put shortly: (§5)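 Rats with chronically implanted cortical electrodes dosed orally (0.6 mg/kg; dose-response also run) during subjective night, about four hours after lights on; wake time recorded over 8 h versus vehicle and assessed over first 1, 2 and 4 h; means ± SEM.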

Data set [18] has as its system Rattus norvegicus. Briefly: Effect on sleep-awake cycle in EEG/EMG Sprague-Dawley rat model assessed as increase in wakefulness at 0.6 mg/kg, po measured for 4 hrs. More on the design: dose 0.6 mg/kg. Type of data set: functional, organism-based. An outline of the steps: as §5
In data set [19] the test system is Rattus norvegicus. Briefly: Effect on sleep-awake cycle in EEG/EMG Sprague-Dawley rat model assessed as increase in wakefulness at 0.3 mg/kg, po measured for 1 hr. The class given is functional, organism-based. More on the design: dose 0.3 mg/kg. Put shortly: as §5
The subject of data set [20] is Rattus norvegicus. The data set is described as follows: Effect on sleep-awake cycle in EEG/EMG Sprague-Dawley rat model assessed as increase in wakefulness at 0.3 mg/kg, po measured for 2 hrs. The class given is functional, organism-based. Also noted: dose 0.3 mg/kg. Put shortly:
as §5

In data set [21] the target is Histamine H1 receptor (Homo sapiens) (UniProt P35367). The data set is described as follows: Binding affinity to H1 receptor at 10 uM relative to control. Put shortly:
(§6)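 Broad binding panel of 80 receptors, including histamine H1, H2 and H4, with compound tested at 10 µM; binding expressed as percent of control.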

The target in data set [22] is Histamine H2 receptor (Homo sapiens) (UniProt P25021). Briefly: Binding affinity to H2 receptor at 10 uM relative to control. Put shortly: as §6
The target in data set [23] is Histamine H4 receptor (Homo sapiens) (UniProt Q9H3N8). The data set is described as follows: Binding affinity to H4 receptor at 10 uM relative to control. An outline of the steps: as §6
Data set [24] relates to Rattus norvegicus. Briefly: Inhibition of RAMH-induced dipsogenia in Sprague-Dawley rat at 0.6 mg/kg, po administered 1 hr prior to RAMH challenge measured up to 20 mins. Also noted: dose 0.6 mg/kg. Type of data set: functional, organism-based. An outline of the steps: as §1

Sequence of Histamine H3 receptor (Q9QYN8 whole entry): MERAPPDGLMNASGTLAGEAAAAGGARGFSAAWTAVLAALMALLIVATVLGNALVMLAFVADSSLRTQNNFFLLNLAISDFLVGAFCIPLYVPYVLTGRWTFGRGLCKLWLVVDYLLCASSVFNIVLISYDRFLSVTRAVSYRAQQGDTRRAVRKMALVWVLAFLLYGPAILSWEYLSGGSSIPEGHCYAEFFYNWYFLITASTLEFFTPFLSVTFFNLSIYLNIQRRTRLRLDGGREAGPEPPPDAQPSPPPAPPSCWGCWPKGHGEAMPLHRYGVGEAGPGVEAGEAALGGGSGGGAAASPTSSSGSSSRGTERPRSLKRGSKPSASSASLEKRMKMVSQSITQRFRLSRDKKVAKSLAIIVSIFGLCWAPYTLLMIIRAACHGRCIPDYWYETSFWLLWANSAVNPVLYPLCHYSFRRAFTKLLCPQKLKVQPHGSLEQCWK
Sequence of hERG (KCNH2) (Q12809 whole entry): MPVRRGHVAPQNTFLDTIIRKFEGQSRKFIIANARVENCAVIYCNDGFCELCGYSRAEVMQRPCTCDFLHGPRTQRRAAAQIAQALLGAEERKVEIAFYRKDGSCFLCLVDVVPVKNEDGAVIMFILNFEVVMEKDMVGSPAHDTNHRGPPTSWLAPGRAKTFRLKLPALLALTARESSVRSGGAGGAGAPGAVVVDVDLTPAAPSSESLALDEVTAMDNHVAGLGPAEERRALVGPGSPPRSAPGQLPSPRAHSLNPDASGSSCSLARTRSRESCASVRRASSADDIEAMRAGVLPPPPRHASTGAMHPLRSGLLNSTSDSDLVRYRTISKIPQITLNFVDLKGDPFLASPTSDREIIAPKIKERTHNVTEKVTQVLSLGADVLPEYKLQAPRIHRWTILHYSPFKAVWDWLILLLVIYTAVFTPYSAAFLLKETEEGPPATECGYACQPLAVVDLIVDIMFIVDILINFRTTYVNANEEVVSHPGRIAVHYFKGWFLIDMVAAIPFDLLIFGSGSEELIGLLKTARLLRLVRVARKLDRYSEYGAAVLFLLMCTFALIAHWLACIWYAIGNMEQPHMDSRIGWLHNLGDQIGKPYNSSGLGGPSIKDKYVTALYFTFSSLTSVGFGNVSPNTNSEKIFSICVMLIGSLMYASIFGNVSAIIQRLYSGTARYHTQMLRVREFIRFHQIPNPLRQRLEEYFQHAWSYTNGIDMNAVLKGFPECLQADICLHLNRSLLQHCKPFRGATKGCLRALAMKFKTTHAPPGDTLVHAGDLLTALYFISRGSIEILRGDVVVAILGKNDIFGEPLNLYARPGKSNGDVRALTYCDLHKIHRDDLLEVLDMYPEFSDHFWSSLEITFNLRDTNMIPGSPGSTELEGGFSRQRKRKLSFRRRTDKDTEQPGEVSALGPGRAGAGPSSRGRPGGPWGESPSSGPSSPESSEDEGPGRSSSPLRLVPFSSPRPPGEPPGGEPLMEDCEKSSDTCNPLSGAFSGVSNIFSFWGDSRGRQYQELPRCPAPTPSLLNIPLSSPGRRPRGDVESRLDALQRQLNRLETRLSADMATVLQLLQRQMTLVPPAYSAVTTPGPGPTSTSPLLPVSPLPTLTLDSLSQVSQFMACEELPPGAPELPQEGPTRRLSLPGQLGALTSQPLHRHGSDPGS
Sequence of Voltage-gated inwardly rectifying potassium channel KCNH2 (Q12809 whole entry): as above
Sequence of Histamine H1 receptor (Homo sapiens) (P35367 whole entry): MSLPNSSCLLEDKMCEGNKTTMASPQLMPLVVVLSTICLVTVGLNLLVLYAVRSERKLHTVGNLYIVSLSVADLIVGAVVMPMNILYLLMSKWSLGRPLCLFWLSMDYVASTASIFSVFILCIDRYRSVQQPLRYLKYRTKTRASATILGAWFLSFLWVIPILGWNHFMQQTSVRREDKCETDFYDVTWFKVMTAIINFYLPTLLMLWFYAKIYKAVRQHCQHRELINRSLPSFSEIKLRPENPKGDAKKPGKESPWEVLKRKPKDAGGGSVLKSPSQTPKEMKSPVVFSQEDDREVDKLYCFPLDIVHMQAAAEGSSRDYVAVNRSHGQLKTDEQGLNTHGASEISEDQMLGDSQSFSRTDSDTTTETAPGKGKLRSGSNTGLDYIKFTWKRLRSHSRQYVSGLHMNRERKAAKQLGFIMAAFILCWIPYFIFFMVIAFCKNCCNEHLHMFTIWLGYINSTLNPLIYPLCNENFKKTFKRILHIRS
Sequence of Histamine H4 receptor (Homo sapiens) (Q9H3N8 whole entry): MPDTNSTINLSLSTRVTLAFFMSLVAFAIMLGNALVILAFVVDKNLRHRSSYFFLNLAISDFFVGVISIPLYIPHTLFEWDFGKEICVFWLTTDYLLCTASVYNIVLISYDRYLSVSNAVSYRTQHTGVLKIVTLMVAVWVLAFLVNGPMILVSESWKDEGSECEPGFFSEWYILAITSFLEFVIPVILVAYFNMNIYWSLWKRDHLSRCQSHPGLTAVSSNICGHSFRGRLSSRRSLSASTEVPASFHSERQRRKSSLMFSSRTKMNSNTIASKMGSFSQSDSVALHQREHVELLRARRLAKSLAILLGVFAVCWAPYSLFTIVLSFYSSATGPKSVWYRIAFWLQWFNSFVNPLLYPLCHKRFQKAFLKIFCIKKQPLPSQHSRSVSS
Sequence of Histamine H2 receptor (Homo sapiens) (P25021 whole entry): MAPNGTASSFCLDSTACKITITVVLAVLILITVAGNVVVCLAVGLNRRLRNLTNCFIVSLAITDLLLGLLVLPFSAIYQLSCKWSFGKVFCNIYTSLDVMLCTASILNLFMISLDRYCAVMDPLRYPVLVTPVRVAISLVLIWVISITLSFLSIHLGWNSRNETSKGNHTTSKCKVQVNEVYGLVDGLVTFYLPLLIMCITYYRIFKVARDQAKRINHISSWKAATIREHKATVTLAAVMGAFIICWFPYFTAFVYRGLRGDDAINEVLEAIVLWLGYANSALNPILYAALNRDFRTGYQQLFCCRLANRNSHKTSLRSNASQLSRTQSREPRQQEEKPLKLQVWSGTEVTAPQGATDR

Regarding `C[C@@H]1CCCN1CCc1ccc(-c2ccc(S(=O)(=O)CCCO)cc2)cc1`, at Histamine H3 receptor, the Ki was 0.8 nM. In data set [1], this molecule registered an IC50 above 30000 nM. Further, the minimal effective dose with Rattus norvegicus [2] turned out to be 1 mg/kg.
Take `CCS(=O)(=O)c1ccc(-c2ccc(CCN3CCC[C@H]3C)cc2)cc1`: the affinity on Histamine H3 receptor, expressed as Ki, was 0.9 nM. In the data set on Rattus norvegicus [2], the minimal effective dose was determined as 0.3 mg/kg. Moreover, the Tmax in data set [3] stood at 18 min. The same molecule registered a Cmax in data set [4] of 57 ng/mL. In addition, the half-life in data set [5] is 84 min. In the data set on Rattus norvegicus [6], the Vdss was determined as 14.3 L/kg. In addition, the bioavailability in [7] came out at 46%. For the same molecule, the Kp in data set [8] is 1.75.
`C[C@@H]1CCCN1CCc1ccc(-c2ccc(S(=O)(=O)CC3CCCCO3)cc2)cc1` (stereo partly drawn): the Ki on Histamine H3 receptor was 0.2 nM.
With `C[C@@H]1CCCN1CCc1ccc(-c2ccc(S(=O)(=O)CCO)cc2)cc1`, at Histamine H3 receptor, the Ki stood at 1.2 nM. Further, the minimal effective dose with Rattus norvegicus [2] amounted to 1 mg/kg. Further, in data set [9], the Tmax was 30 min. Also, the Cmax in [10] was 122 ng/mL. In data set [11], the half-life is 192 min. For the same molecule, in the data set on Rattus norvegicus [12], the Vdss turned out to be 5 L/kg. In [13], this molecule came in with a bioavailability of 53.6%. The Kp in data set [14] was 0.72.
In turn, `C[C@@H]1CCCN1CCc1ccc(-c2ccc(S(=O)(=O)Cc3ccccc3)cc2)cc1` gave a Ki at Histamine H3 receptor of 0.6 nM. At hERG (KCNH2), this molecule yielded an inhibition at 3 µM of 95%.
`CCOCCS(=O)(=O)c1ccc(-c2ccc(CCN3CCC[C@H]3C)cc2)cc1` returned a Ki at Histamine H3 receptor of 1 nM. Further, at hERG (KCNH2), testing at 3 µM gave an inhibition of 45%. For the same molecule, in the data set on Rattus norvegicus [2], the minimal effective dose was 0.3 mg/kg.
Turning to `COCCCS(=O)(=O)c1ccc(-c2ccc(CCN3CCC[C@H]3C)cc2)cc1`, the inhibition entry in the data set with Rattus norvegicus [15] was “inactive”. Further, the inhibition entry with Rattus norvegicus [16] and in the data set on Rattus norvegicus [24] was “Active” throughout. In addition, the outcome in the data set with Rattus norvegicus [17] and in the data set with Rattus norvegicus [19] was Active. Further, the outcome in the data set on Rattus norvegicus [18] and in the data set with Rattus norvegicus [20] was inactive. Moreover, the inhibition in data set [21], in data set [22] and in data set [23] was below 50% in each case.
On Histamine H3 receptor, `C[C@@H]1CCCN1CCc1ccc(-c2ccc(S(=O)(=O)C3CCCC3)cc2)cc1` came in with an inhibition constant Ki of 1 nM.
On Histamine H3 receptor, `CC(C)S(=O)(=O)c1ccc(-c2ccc(CCN3CCC[C@H]3C)cc2)cc1` had an inhibitory constant (Ki) of 2.65 nM. This Ki lies about 2.6-fold higher than the previous one.
The same measure, in the same setting: as for `COCS(=O)(=O)c1ccc(-c2ccc(CCN3CCC[C@H]3C)cc2)cc1`, the figure is 2.44 nM.
